# Experimental data from different studies.
# Protocols differ between the studies behind these lines.
# Target: G protein-coupled receptor kinase 4 (GRK4, Homo sapiens, UniProt P32298)
SMILES,observed,mode,technique,concentration,quantity,result
COc1cc2ncnc(Nc3ccc(Oc4ccccc4)c(C)c3C)c2cc1OC,enzyme activity,inhibitor,,1 µM,inhibition,-4%
O=C1Nc2ccc(Cl)cc2C1=Cc1cc(Cl)c(O)c(Cl)c1,cell-free assay,,,0.5 µM,remaining signal,108%
CC(C)(O)[C@H]1CC[C@H](Nc2ccc3ncc(-c4cccc(C(F)(F)F)c4)n3n2)CC1,enzyme activity,inhibitor,,1 µM,remaining activity,96.5%
O=C(N[C@H]1CCCCC/C=C\C2C[C@@]2(C(=O)O)NC(=O)[C@@H]2C[C@@H](Oc3ccncc3)CN2C1=O)OC1CCCC1 (stereo partly shown),binding,,competition with immobilised ligand,1 µM,remaining binding,80%
Cc1sc(C(=O)NC2COC2)cc1-n1cc(NC(=O)Nc2c(F)cccc2Cl)cn1,enzyme activity,inhibitor,,10 µM,remaining activity,113%
O=C(Nc1ccc(Oc2ccc(F)cc2)cc1)N1CCc2ncccc2[C@H]1c1ccc(F)cc1,cell-free assay,,competition with immobilised ligand,1 µM,remaining binding,93%
O=C(Nc1cnn(-c2csc(C(=O)NC3COC3)c2)c1)Nc1c(F)cccc1Cl,enzyme activity,inhibitor,,5 µM,remaining activity,93.6%
CC(=O)N1CCC(c2ccc(C(=O)NC(=N)N)cc2C(F)(F)F)CC1,cell-free assay,,competition with immobilised ligand,1 µM,remaining binding,100%
N#CCCc1ccc2c(c1)-c1[nH]c3ccc([N+](=O)[O-])cc3c1CC(=O)N2,cell-free assay,,,0.5 µM,remaining signal,101%
CC(C)(C)c1nc2c(s1)c1nc(N)ncc1c1ccc(NS(=O)(=O)c3c(F)cccc3F)c(F)c12,enzyme activity,inhibitor,radiometric,1 µM,remaining activity,70%
CN(C)C1CCN(CC#Cc2nn(C3CCCC3)c3nc(NCc4ccccc4)ncc23)C1 (stereo not shown),enzyme activity,inhibitor,FRET,1 µM,inhibition,11%
O=c1nc(-c2ccccn2)sc2ccccc12,binding,,competition with immobilised ligand,1 µM,remaining binding,100%
CCN(CC)CCNC(=O)c1c(C)[nH]c(/C=C2\C(=O)Nc3ccc(F)cc32)c1C,cell-free assay,,,0.5 µM,remaining signal,75.8%
